Experimental data from PubChem BioAssay AID463201 (Sanford-Burnham Center for Chemical Genomics, 2010).
Calls of active or inactive are those of the source.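 Rule for the calls: active = activation above 50% at 10 µM in both replicate datasets; inactive = the rest.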

Target: Vasopressin V2 receptor (Homo sapiens) (UniProt P30518)
Assay: agonism at AVPR2 via arrestin translocation – imaging, beta-arrestin-GFP, U2OS, agonist mode, selectivity assay for GPR35 antagonist project, SAR follow-up (AID 463201)
Settings: U2OS V2R beta-arrestin-GFP translocation imaging, 40 min; at 10 µM; stronger effect = higher value
Procedure, shortened: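 Medium: Serum-free medium | Material: U2OS cells stably expressing human vasopressin receptor and beta-arrestin2-GFP | Signal: Imaging of arrestin-GFP aggregates in fixed cells | Times: Compound exposure 40 min at 37 °C, then fixation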

Sequence of Vasopressin V2 receptor (Homo sapiens) (P30518 whole entry, looked up): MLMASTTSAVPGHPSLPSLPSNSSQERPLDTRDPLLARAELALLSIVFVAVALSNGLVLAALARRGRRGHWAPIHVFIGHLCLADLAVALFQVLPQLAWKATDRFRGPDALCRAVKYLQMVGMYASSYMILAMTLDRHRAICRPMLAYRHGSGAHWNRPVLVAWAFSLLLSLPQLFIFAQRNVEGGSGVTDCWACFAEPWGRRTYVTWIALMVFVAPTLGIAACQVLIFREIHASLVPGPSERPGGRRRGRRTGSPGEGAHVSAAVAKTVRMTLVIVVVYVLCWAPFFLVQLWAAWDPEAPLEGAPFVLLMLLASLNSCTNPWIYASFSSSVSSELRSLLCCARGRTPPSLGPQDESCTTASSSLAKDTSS

Question: How did the activation turn out when `Cc1c(C(=O)Nc2ccc3c(c2)OCCO3)sc2ncnc(N3CCC(C)CC3)c12` was run?
Answer: Its activation is -0.03% (inactive).

Question: `O=C(CCCN1C(=O)/C(=C\c2ccccc2)SC1=S)Nc1cccc(C(=O)O)c1` was tested. Which activation did it give?
Answer: Its activation is 0.66% (inactive).

Question: How did the activation turn out when `O=C(CCCN1C(=O)S/C(=C\C=C\c2ccccc2)C1=O)Nc1ccc(C(=O)O)cc1` was run?
Answer: The activation was 0.11% (inactive).

Question: How did the activation turn out when `COc1ccc(/C=C2/SC(=S)N(CCCC(=O)Nc3ccc(O)cc3)C2=O)cc1` was run?
Answer: The activation was -0.32% (inactive).

Question: With `Clc1ccc(Cn2ncc3c(N4CCN(c5ccccc5)CC4)ncnc32)cc1` as the compound, how does the activation read?
Answer: Its activation is -0.08% (inactive).

Question: Which activation does the source give for `Cc1ccc(/C=C2\SC(=S)N(CCCC(=O)Nc3cccc(C(=O)O)c3)C2=O)cc1` here?
Answer: Its activation is -0.08% (inactive).

Question: For `Cc1ccc(Cn2ncc3c(N4CCN(c5ccccc5C)CC4)ncnc32)cc1`, which activation is on record?
Answer: Its activation is -0.08% (inactive).

Question: `Cc1nc(N2CCC(C)CC2)c2c(C)c(C(=O)Nc3ccc4c(c3)OCCO4)sc2n1` was tested. Which activation did it give?
Answer: Its activation is -0.13% (inactive).

Question: `O=C(CCCN1C(=O)S/C(=C/c2ccccc2)C1=S)Nc1ccc(C(=O)O)cc1` was tested. Which activation did it give?
Answer: The activation was -0.21% (inactive).

Question: `Cc1ccc(/C=C2\SC(=S)N(CCCC(=O)Nc3ccc(O)cc3)C2=O)cc1` was tested. Which activation did it give?
Answer: The activation was -0.18% (inactive).

Question: With `O=C(CCCN1C(=O)/C(=C/c2ccc3c(c2)OCO3)SC1=S)Nc1ccc(C(=O)O)c(O)c1` as the compound, how does the activation read?
Answer: Its activation is 0.21% (inactive).

Question: With `Cc1ccccc1N1CCN(c2ncnc3c2cnn3Cc2ccc(Cl)cc2)CC1` as the compound, how does the activation read?
Answer: The activation was -0.16% (inactive).

Question: How did the activation turn out when `O=C(Nc1ccc2nc(SCc3ccc(Cl)cc3)sc2c1)c1ccccc1C(=O)N1CCOCC1` was run?
Answer: Its activation is 0.71% (inactive).

Question: Which activation does the source give for `COc1ccc(/C=C2\SC(=S)N(CCCC(=O)Nc3ccc(C(=O)O)c(O)c3)C2=O)cc1OC` here?
Answer: Its activation is -0.24% (inactive).

Question: How did the activation turn out when `CC(/C=C1\SC(=S)N(CCCC(=O)Nc2ccc(C(=O)O)cc2)C1=O)=C\c1ccccc1` was run?
Answer: Its activation is -0.11% (inactive).

Question: For `O=C(Nc1ccc2nc(SCc3ccccc3)sc2c1)c1ccccc1C(=O)N1CCOCC1`, which activation is on record?
Answer: Its activation is -0.18% (inactive).

Question: How did the activation turn out when `O=C(CCCN1C(=O)/C(=C/c2ccc3c(c2)OCO3)SC1=S)Nc1ccc(C(=O)O)cc1` was run?
Answer: Its activation is -0.34% (inactive).

Question: For `CCc1ccc(/C=C2\SC(=S)N(CCCC(=O)Nc3ccc(C(=O)O)cc3)C2=O)cc1`, which activation is on record?
Answer: Its activation is -0.5% (inactive).

Question: With `O=C(CCCN1C(=O)/C(=C\c2ccccc2)SC1=S)Nc1ccc(C(=O)O)cc1` as the compound, how does the activation read?
Answer: The activation was 0.29% (inactive).

Question: With `COc1ccc(/C=C2\SC(=S)N(CCCC(=O)Nc3ccc(O)cc3)C2=O)cc1` as the compound, how does the activation read?
Answer: Its activation is -0.03% (inactive).

Question: `CC(C)c1ccc(NC(=O)CSc2nc3ccsc3c(=O)n2Cc2ccc(C(=O)O)cc2)cc1` was tested. Which activation did it give?
Answer: Its activation is 0.05% (inactive).

Question: How did the activation turn out when `CC(C)(C)c1ccc(OCCC(=O)NCCc2ccc(S(N)(=O)=O)cc2)cc1` was run?
Answer: Its activation is -0.05% (inactive).

Question: With `COc1cccc(/C=C2\SC(=S)N(CCCC(=O)Nc3ccc(C(=O)O)cc3)C2=O)c1` as the compound, how does the activation read?
Answer: Its activation is -0.18% (inactive).

Question: How did the activation turn out when `O=C(CCCN1C(=O)/C(=C/c2ccccc2)SC1=S)Nc1ccc(C(=O)O)c(O)c1` was run?
Answer: Its activation is 1.45% (inactive).

Question: With `O=C(CCCN1C(=O)/C(=C/c2ccc3c(c2)OCO3)SC1=S)Nc1cccc(C(=O)O)c1` as the compound, how does the activation read?
Answer: The activation was -0.29% (inactive).

Question: Which activation does the source give for `O=C(CCCN1C(=O)S/C(=C/C=C/c2ccccc2)C1=O)Nc1ccc(C(=O)O)cc1` here?
Answer: The activation was -0.18% (inactive).

Question: With `COc1ccc(/C=C2\SC(=S)N(CCCC(=O)Nc3cccc(C(=O)O)c3)C2=O)cc1OC` as the compound, how does the activation read?
Answer: Its activation is -0.11% (inactive).

Question: With `CC(/C=C1\SC(=S)N(CCCC(=O)Nc2ccc(C(=O)O)c(O)c2)C1=O)=C\c1ccccc1` as the compound, how does the activation read?
Answer: Its activation is 0.21% (inactive).

Question: For `CCOc1ccc(NC(=O)CSc2nc3ccsc3c(=O)n2Cc2ccc(C(=O)O)cc2)cc1`, which activation is on record?
Answer: Its activation is 0.24% (inactive).

Question: `CCOC(=O)c1ccc(NC(=O)CCCN2C(=O)/C(=C/c3ccc(C)cc3)SC2=S)cc1` was tested. Which activation did it give?
Answer: Its activation is 0.05% (inactive).
